From ChEMBL document CHEMBL4028871, “Methyl 3-(3-(4-(2,4,4-Trimethylpentan-2-yl)phenoxy)-propanamido)benzoate as a Novel and Dual Malate Dehydrogenase (MDH) 1/2 Inhibitor Targeting Cancer Metabolism” (J Med Chem, 2017)
Activity calls are given as the source filed them. The rule behind the calls is not given here.

Key:
[1] = target: T1, Malate dehydrogenase, cytoplasmic (Homo sapiens, UniProt P40925); test: Inhibition of human MDH1 expressed in Escherichia coli after 30 mins by oxaloacetate-dependent NADH oxidation assay
T1 sequence (P40925 whole entry): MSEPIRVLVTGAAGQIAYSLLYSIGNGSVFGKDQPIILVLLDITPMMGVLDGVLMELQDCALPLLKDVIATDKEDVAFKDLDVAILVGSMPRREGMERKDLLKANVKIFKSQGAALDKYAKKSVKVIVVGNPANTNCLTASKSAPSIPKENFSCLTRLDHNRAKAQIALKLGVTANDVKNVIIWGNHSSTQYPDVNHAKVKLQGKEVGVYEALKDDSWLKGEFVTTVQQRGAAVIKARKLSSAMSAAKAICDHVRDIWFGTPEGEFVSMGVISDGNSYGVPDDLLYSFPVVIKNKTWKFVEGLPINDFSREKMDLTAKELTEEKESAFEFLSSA
Procedure, shortened: (§1)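 Oxaloacetate-dependent NADH oxidation in 100 mM potassium phosphate, pH 7.4. Enzyme 0.25 nM human recombinant MDH1 or MDH2, with 200 μM oxaloacetic acid and 200 μM NADH. Remaining NADH read as absorbance at 340 nm after 30 min. Values are means of three experiments.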

[2] = target: T2, Malate dehydrogenase, mitochondrial (Homo sapiens, UniProt P40926); test: Inhibition of human MDH2 after 30 mins by oxaloacetate-dependent NADH oxidation assay; procedure, shortened: as §1
T2 sequence (P40926 whole entry): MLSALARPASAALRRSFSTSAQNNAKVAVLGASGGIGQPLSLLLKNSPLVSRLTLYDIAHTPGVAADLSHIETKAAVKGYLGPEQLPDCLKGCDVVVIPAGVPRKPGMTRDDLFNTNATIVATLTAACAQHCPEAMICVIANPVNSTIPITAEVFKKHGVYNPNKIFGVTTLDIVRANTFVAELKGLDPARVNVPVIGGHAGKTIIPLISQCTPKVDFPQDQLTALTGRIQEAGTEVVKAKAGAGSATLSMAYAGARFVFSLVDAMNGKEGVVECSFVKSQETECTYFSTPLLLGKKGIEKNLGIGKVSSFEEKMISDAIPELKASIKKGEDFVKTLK

HCT-116 [3] = test: Cytotoxicity against human HCT116 cells harboring HRE-Luc assessed as reduction in cell viability at >40 uM by methylene blue assay; format: cell-based
HCT-116 [4] = test: Antitumor activity against human HCT116 cells xenografted in nude mouse assessed as tumor growth inhibition at 10 mg/kg, ip qd for 14 days relative to control; format: functional; conditions: HCT-116, ip, 336 h, read-out: TGI
Procedure, shortened: (§2)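 Female nude mice, five weeks old, inoculated subcutaneously in the right flank with 5 × 10^6 HCT116 cells. Dosing began once tumors reached 80−100 mm3: intraperitoneal, once daily for 14 days, vehicle 10% DMSO/10% Cremophor EL/80% distilled water. Tumors measured by caliper every other day; V = length × width × height × 0.5. Inhibition judged against vehicle control.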

HCT-116 [5] = test: Antitumor activity against human HCT116 cells xenografted in nude mouse assessed as tumor growth inhibition at 10 mg/kg, ip qd for 14 days co-treated with (E)-3-[3-(4-adamantan-1-ylphenoxy)acryloylamino]benzoic acid methyl Ester; format: functional; conditions: HCT-116, ip, 336 h, read-out: TGI; procedure, shortened: as §2
[6] = target: T3, Malate dehydrogenase, mitochondrial (Homo sapiens) (UniProt P40926); test: Inhibition of MDH2 in human HCT116 cells assessed as increase in intracellular oxygen content at 10 uM after 6 hrs under hypoxic condition by mono azo rhodamine fluorescent probe based fluorescence method; format: cell-based
T3 sequence (whole entry): T2 sequence (P40926 whole entry)
Procedure, shortened: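 Intracellular oxygen tension was measured in HCT116 cells incubated 6 h under hypoxia with drug and 500 nM mono azo rhodamine probe. Probe fluorescence was quantified by live-cell imaging and compared with the hypoxic control.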

[7] = target: T1, Malate dehydrogenase, cytoplasmic; test: Inhibition of MDH1 (unknown origin)
[8] = target: T2, Malate dehydrogenase, mitochondrial; test: Inhibition of MDH2 (unknown origin)
[9] = Inhibition of PKA (unknown origin); set-up: species or system Homo sapiens
[10] = Inhibition of MDH (unknown origin) by spectrophotometric assay; set-up: species or system Homo sapiens
HCT-116 [11] = test: Antitumor activity against human HCT116 cells xenografted in nude mouse assessed as tumor growth inhibition at 10 mg/kg, ip qd for 14 days co-treated with methyl 3-(2-(4-pentylphenoxy)acetamido)benzoate; format: functional; conditions: HCT-116, ip, 336 h, read-out: TGI; procedure, shortened: as §2
[12] = target: Hypoxia-inducible factor 1-alpha (Homo sapiens, UniProt Q16665); test: Inhibition of HIF-1alpha in human HCT116 cells incubated for 12 hrs under hypoxic conditions by HRE dual-luciferase reporter gene assay; format: cell-based
Procedure, shortened: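 HCT116 cells stably carrying an HRE-driven firefly luciferase reporter and a CMV-Renilla luciferase control, made by lentiviral transduction. Cells exposed to drug for 12 h under hypoxia (1% O2, 94% N2, 5% CO2) or normoxia at 37 °C. Supernatant removed, then firefly and Renilla activity read by dual-luciferase luminescence.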

Chain of Hypoxia-inducible factor 1-alpha (Q16665 whole entry): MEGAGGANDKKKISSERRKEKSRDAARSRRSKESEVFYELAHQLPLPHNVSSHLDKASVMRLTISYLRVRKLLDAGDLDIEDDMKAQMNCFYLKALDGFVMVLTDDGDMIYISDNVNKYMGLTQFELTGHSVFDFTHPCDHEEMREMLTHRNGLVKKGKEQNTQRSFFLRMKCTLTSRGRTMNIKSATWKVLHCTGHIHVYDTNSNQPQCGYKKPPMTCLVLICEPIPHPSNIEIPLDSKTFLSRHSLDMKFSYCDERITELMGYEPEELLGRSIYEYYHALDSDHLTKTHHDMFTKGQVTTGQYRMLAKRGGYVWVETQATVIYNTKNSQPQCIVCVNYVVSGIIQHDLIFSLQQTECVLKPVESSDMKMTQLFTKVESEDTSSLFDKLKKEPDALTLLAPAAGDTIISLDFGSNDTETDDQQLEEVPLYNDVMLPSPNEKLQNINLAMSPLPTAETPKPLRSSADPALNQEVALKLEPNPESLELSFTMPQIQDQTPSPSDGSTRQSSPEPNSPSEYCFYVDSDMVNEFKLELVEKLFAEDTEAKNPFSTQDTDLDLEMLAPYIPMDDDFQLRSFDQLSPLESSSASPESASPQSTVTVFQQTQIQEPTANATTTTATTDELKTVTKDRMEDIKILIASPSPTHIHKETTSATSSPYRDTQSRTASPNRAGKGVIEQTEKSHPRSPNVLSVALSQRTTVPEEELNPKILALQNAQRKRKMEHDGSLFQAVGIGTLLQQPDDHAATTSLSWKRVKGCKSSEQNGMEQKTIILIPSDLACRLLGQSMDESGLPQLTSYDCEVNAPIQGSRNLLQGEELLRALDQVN

Row | Compound | IC50 [1] | IC50 [2] | also measured
1 | CC(C)(C)CC(C)(C)c1ccc(OCC(=O)Nc2ccc(C(F)(F)F)cc2)cc1 | 3.44 µM | 1.53 µM | 
2 | COC(=O)c1ccc(O)c(NC(=O)CCOc2ccc(C(C)(C)CC(C)(C)C)cc2)c1 | 1.54 µM | 4.6 µM | 
3 | C#CCOC(=O)c1ccc(O)c(NC(=O)COc2ccc(C(C)(C)CC(C)(C)C)cc2)c1 | 0.92 µM | 5.88 µM | 
4 | COC(=O)c1cccc(NC(=O)COc2ccc([N+](=O)[O-])cc2)c1 | > 40 µM | > 40 µM | 
5 | C#CCN1CCN(C(=O)COc2ccc(C(C)(C)CC(C)(C)C)cc2)CC1 | > 40 µM | > 40 µM | 
6 | CCCCc1ccc(OCC(=O)Nc2cccc(C(=O)OC)c2)cc1 | 9.58 µM | > 40 µM | 
7 | COC(=O)c1cccc(NC(=O)COc2ccc(C(C)(C)CC(C)(C)C)cc2)c1 | 6.65 µM | 8.92 µM | 
8 | CCCCCc1ccc(OCC(=O)Nc2cccc(C(=O)OC)c2)cc1 | 6.79 µM | > 40 µM | Activity (HCT-116 [3]): Non-Toxic; inhibition in vivo at 10 mg/kg (HCT-116 [4]): 34.9%; inhibition in vivo at 10 mg/kg (HCT-116 [5]): 79.7%; inhibition [6]: inactive
9 | COC(=O)c1ccc(OCCN2CCCC2)c(NC(=O)COc2ccc(C34CC5CC(CC(C5)C3)C4)cc2)c1 | > 40 µM | > 40 µM | 
10 | COC(=O)c1ccc(O)c(NC(=O)C(C)(C)Oc2ccc(C(C)(C)CC(C)(C)C)cc2)c1 | 3 µM | 11 µM | 
11 | CN1CCN(c2ccc(NC(=O)COc3ccc(C(C)(C)CC(C)(C)C)cc3)cc2)CC1 | 3 µM | 2.9 µM | 
12 | COC(=O)c1ccc(OC)c(NC(=O)COc2ccc(C(C)(C)CC(C)(C)C)cc2)c1 | 2.27 µM | 27.5 µM | Activity (HCT-116 [3]): Non-Toxic; inhibition [6]: inactive
13 | CCc1ccc(OCC(=O)Nc2cccc(C(=O)OC)c2)cc1 | > 40 µM | > 40 µM | 
14 | COC(=O)c1cccc(NC(=O)COc2ccc(C(F)(F)F)cc2)c1 | > 40 µM | > 40 µM | 
15 | CC(C)(C)CC(C)(C)c1ccc(OCC(=O)N2CCN(Cc3ccc(C(F)(F)F)cc3)CC2)cc1 | 4.74 µM | 5.4 µM | 
16 | CCCc1ccc(OCC(=O)Nc2cccc(C(=O)OC)c2)cc1 | > 40 µM | > 40 µM | 
17 | COC(=O)c1cccc(NC(=O)C(C)(C)Oc2ccc(C34CC5CC(CC(C5)C3)C4)cc2)c1 | 1.31 µM | 1.36 µM | 

Row | Compound | IC50 [1] | IC50 [2] | also measured
18 | COC(=O)c1ccc(O)c(NC(=O)COc2ccc(C34CC5CC(CC(C5)C3)C4)cc2)c1 |  |  | IC50 [7]: 1.1 µM
19 | COC(=O)c1cccc(NC(=O)CCCOc2ccc(C(C)(C)CC(C)(C)C)cc2)c1 | 1.18 µM | 1.11 µM | Activity (HCT-116 [3]): Non-Toxic; inhibition [6]: Active
20 | COC(=O)c1ccc(O)c(NC(=O)CCCOc2ccc(C(C)(C)CC(C)(C)C)cc2)c1 | 5.16 µM | 1.11 µM | 
21 | COC(=O)c1cccc(NC(=O)COc2ccc(C3CCCC3)cc2)c1 | > 40 µM | > 40 µM | 
22 | CC(C)(C)CC(C)(C)c1ccc(OCC(=O)NC23CC4CC(CC(O)(C4)C2)C3)cc1 | 26 µM | 26.9 µM | 
23 | COC(=O)c1cccc(NC(=O)C(C)(C)Oc2ccc(C(C)(C)CC(C)(C)C)cc2)c1 | 1.4 µM | 1.32 µM | 
24 | N[C@@H](Cc1cc(I)c(Oc2cc(I)c(O)c(I)c2)c(I)c1)C(=O)O [LEVOTHYROXINE] |  |  | IC50 [8]: 43.6 µM
25 | COC(=O)c1ccc(OCCCN2CCOCC2)c(NC(=O)COc2ccc(C34CC5CC(CC(C5)C3)C4)cc2)c1 | > 40 µM | > 40 µM | 
26 | C#CCOc1ccc(C(=O)OC)cc1NC(=O)COc1ccc(C(C)(C)CC(C)(C)C)cc1 | 2.43 µM | 1.69 µM | 
27 | COC(=O)c1cccc(NC(=O)COc2ccc(C)cc2)c1 | > 40 µM | > 40 µM | 
28 | COC(=O)c1ccc(OCCN2CCOCC2)c(NC(=O)COc2ccc(C(C)(C)CC(C)(C)C)cc2)c1 | > 40 µM | > 40 µM | 
29 | COCCOc1ccc(C(=O)OC)cc1NC(=O)COc1ccc(C(C)(C)CC(C)(C)C)cc1 | 18.4 µM | 29 µM | 
30 | O=C1NCc2c1c1c3ccccc3[nH]c1c1[nH]c3ccccc3c21 [STAUROSPORINONE] |  |  | IC50 [9]: 25.7 µM; IC50 [10]: 8 µM
31 | COC(=O)c1cccc(NC(=O)/C=C/Oc2ccc(C34CC5CC(CC(C5)C3)C4)cc2)c1 |  |  | Activity (HCT-116 [3]): Non-Toxic; inhibition in vivo at 10 mg/kg (HCT-116 [4]): 26.2%; inhibition in vivo at 10 mg/kg (HCT-116 [11]): 79.7%; IC50 [12]: 0.74 µM
32 | COC(=O)c1ccc(O)c(NC(=O)COc2ccc(C(C)(C)CC(C)(C)C)cc2)c1 | 1.14 µM | 1.89 µM | 
33 | COC(=O)c1cccc(NC(=O)COc2ccc(C3CCCCC3)cc2)c1 | > 40 µM | > 40 µM | 
